These results are taken from publication PMC3786204 (Journal of immunology (Baltimore, Md. : 1950), 2013).

Holding throughout (format): cell-based, human
The test system of assay [1] is DENV3 specific CTL. The assay can be described thus: Surface CD8 expression on DENV3 epitope specific CTL. Particulars: CTL primed against DENV3 NS3 399–407 KLNDWDFVV
Put shortly:
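CD8+ T cells were negatively selected from HIV-1-seronegative HLA-A*0201 donors and plated at 7.5×10^5/well. They were primed with DENV3 epitope-pulsed αDC1 (7.5×10^4/well) plus γ-irradiated J558-CD40L cells (5×10^4/well). rhIL-2 (50 IU/ml), rhIL-7 (10 ng/ml) and rhIL-15 (1 ng/ml) were added at day 4. CTL were tested against serotype-variant peptides, with CD8 read by flow cytometry.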

The subject of assay [2] is HIV-1 p24 Gag151–159 specific CTL. The assay can be described thus: Surface CD8 expression on peptide reactive CTL. Particulars: TLN9-specific CTL, gated on IFN-γ producing cells; CTL lines from 5 donors. Put shortly:
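CTL lines were primed in vitro from 5 HIV-1-naïve donors and maintained with IL-2 (200 IU/ml) and IL-7 (10 ng/ml). They were restimulated with peptide variants and assessed by intracellular cytokine staining with anti-CD28/CD49d and Golgistop/Golgiplug. CD8 MFI was read on IFN-γ-producing cells by multiparameter flow cytometry. Statistics used one-way ANOVA with Tukey post hoc test.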

Assay [3] has as its system autologous pre-activated CD4+ T cells. The assay can be described thus: CTL cytotoxicity against peptide-pulsed CD4+ T cell targets. Particulars: targets pulsed with 1 μg/mL peptide, 18h co-culture. Put shortly:
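Targets: PBMC activated 5 days with PHA (1μg/ml) and rIL-2 (100 IU/ml), then CD4+ cells negatively selected, pulsed 1 h with 1μg/mL peptide and washed. Co-cultured with CTL 18h at 37°C at CTL:target 3:1, 1:1, 0.3:1 and 0:1. Stained for CD4/CD8, fixed/permeabilized, 7-AAD 20 min at 37°C. Linear 7-AAD on singlet CD4+ events scored G1, S/G2 and sub-G1 fractions. 4 experiments.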

The test system of assay [4] is autologous iDC. The assay can be described thus: 4 h 51Cr-release cytotoxicity assay. Particulars: 1 μg/ml peptide, TLN9-specific CTL. Put shortly: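 Targets were autologous iDC, generated by culturing monocytes 5–7 days in IMDM with 10% FBS, GM-CSF and IL-4 (both 1000 IU/ml), then peptide-pulsed. Effectors were CTL primed in vitro from CD8+ T cells of HIV-1-seronegative HLA-A*0201 donors, using peptide-pulsed αDC1. Lysis was read by standard 4 h 51Cr release.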

Assay [5] concerns iDC. The assay can be described thus: Microscopy of iDC:CTL co-cultures. Particulars: 24 h co-culture, light microscopy. The procedure, abridged:
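CTL (2×10^5 cells/well) were added to day-5 autologous iDC cultures with 1 μg/ml irrelevant, priming or variant 9mer peptide. Co-cultures were examined by light microscopy after 24h. For SEM, cells grew on glass coverslips removed at 24h, fixed in 2.5% glutaraldehyde in PBS and post-fixed in 1% aqueous osmium tetroxide.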

Assay [6] relates to Gag77–85 reactive CTL from HIV-1 positive donor. The assay can be described thus: Surface CD8 expression on memory CTL expanded from HIV-1 positive donor PBMC. Particulars: CTL expanded from PBMC 6 months post seroconversion.
The subject of assay [7] is autologous iDC. The assay can be described thus: Flow cytometry viability and recovery of iDC in CTL:DC co-cultures. Particulars: CTL and iDC co-culture, 6h, 3:1 CTL:DC. Put shortly:
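CTL were added to day-5 autologous iDC for 6h at 3:1 (CTL:DC). Cultures had no peptide, irrelevant control, priming or variant peptide; titration used decreasing cognate peptide down to .001 μg/ml. Cell loss came from recovered cell-type ratios gated by light scatter and CD3 (T cells) or CD86 (DC). Viability of DC-gated events used LIVE/DEAD Aqua. Three experiments, ± standard error.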

The test system of assay [8] is DC. The assay can be described thus: DC maturation, surface CD86 by flow cytometry. Particulars: 48h; for Effect on CTL-induced DC maturation (CD86 enhancement): PLN9 expressing DC + CTL, sTNF-R1 0.1 μg/ml, sIFNγ-R1 1 μg/ml. The procedure, abridged:
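Day 5 autologous immature DC were co-cultured for 48h with TLN9-specific CTL (2×10^5 cells/well) plus variant peptide PLN9 (1 μg/ml), with or without blockers sTNF-RI (0.1 μg/ml) or IFNγ-R1 (1 μg/ml). Controls were TNF-α (50 ng/ml)-matured DC and peptide-exposed DC without CTL. DC surface CD86 was measured by flow cytometry.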
In general terms: Flow cytometry measures light scatter and fluorescence of single cells or particles in a stream.

Assay [9] has as its system DC. The assay can be described thus: DC IL-12p70 producing capacity after CD40L stimulation. Particulars: exogenous TNF-α 50 ng/ml, 48h, then CD40L stimulation.

With KLNDWDFVV [reference compound], in assay [1], the “CD8 expression on reactive CTL” value is “down-regulation of CD8”.
Still for that read-out and setting: for KLTDWDFVV the value was “CD8 expression was maintained”.
PLNAWVKVV [PLN9]: the “Surface expression of CD8 on peptide reactive CTL” value in assay [2] is “maintained”. The “Killing of peptide-labeled CD4+ T cell targets by TLN9-specific CTL” value in assay [3] is “not effectively killed”. For the same molecule, the “CTL lytic activity against peptide-labeled iDC” value in assay [4] is reported as “dramatically reduced”. Further, the “DC morphology / survival in co-culture with CTL” value in assay [5] was “pronounced webbed network of long cellular extensions”.
Consider RTNDWDFVV, for which the “CD8 expression on reactive CTL” value in assay [1] is “CD8 expression was maintained”.
With SLFNTVATL, the “CD8 expression on reactive CTL” value in [6] was “down-regulation occurred”.
As to TLNAWVKVV [TLN9], the “Surface expression of CD8 on peptide reactive CTL” value in assay [2] is “decreased”. Moreover, in assay [4], the “CTL lytic activity against peptide-labeled iDC” value is “showed lytic activity”. Also, in [7], the “Peptide concentration at which a substantial drop in killing occurs” value is “.001 µg/mL”. The “DC morphology / survival in co-culture with CTL” value in assay [5] was “failed to survive”.
Take TNF-α: the “CD86 expression of DC matured with the factor” value in assay [8] (exogenous TNF-α 50 ng/ml) is on record as “high levels of CD86”. Further, in [9], the “IL-12p70 producing ability of DC matured with the factor” value was “curtailed”.

B1: sIFNγ-rec1: soluble IFN-γ receptor 1, IFN-γ blocker (protein, UniProt P15260 18-245, looked up)
extracellular domain: EMGTADLGPSSVPTPTNVTIESYNMNPIVYWEYQIMPQVPVFTVEVKNYGVKNSEWIDACINISHHYCNISDHVGDPSNSLWVRVKARVGQKESAYAKSEEFAVCRDGKIGPPKLDIRKEEKQIMIDIFHPSVFVNGDEQEVDYDPETTCYIRVYNVYVRMNGSEIQYKILTQKEDDCDEIQCQLAIPVSSLNSQYCVSAEGVLHVWGVTTEKSKEVCITIFNSSIKG
modifications: extracellular domain
For the molecule B1, the “Effect on CTL-induced DC maturation (CD86 enhancement)” value in assay [8] is “did not inhibit”.

B2: sTNF-rec1: Human soluble TNF receptor I, TNF-α blocker (protein, UniProt P19438 30-211, looked up)
extracellular domain: LVPHLGDREKRDSVCPQGKYIHPQNNSICCTKCHKGTYLYNDCPGPGQDTDCRECESGSFTASENHLRHCLSCSKCRKEMGQVEISSCTVDRDTVCGCRKNQYRHYWSENLFQCFNCSLCLNGTVHLSCQEKQNTVCTCHAGFFLRENECVSCSNCKKSLECTKLCLPQIENVKGTEDSGTT
modifications: extracellular domain
Regarding B2, the “Effect on CTL-induced DC maturation (CD86 enhancement)” value in [8] is “partially reduced”.
